Bioassay records: PubChem, several laboratories
SKKanGAS inh: S. pyogenes SKKanGAS growth inhibitors in kanamycin, primary screen, streptokinase expression inhibitor project, SKKanGAS strain, BacTiter-Glo luminescence; inhibition, % at 7.5 µM; AID 1662, 2009; actives 1.3% (n = 300,000); 6 h;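 active means mean replicate score, as percent of positive control median, at least 50; inconclusive means mean below 50 but one replicate at or above 50; inactive means mean and every replicate below 50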;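 further: strain carries kanamycin resistance gene driven by streptokinase promoter and grows in 40 µg/ml kanamycin; loss of luminescence reflects streptokinase promoter inhibition or plain growth inhibition; 0% = median of DMSO wells and 100% = positive control at its reference dose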
CSC inhib: cancer stem cell viability inhibitors, primary screen, luminescence; actives 1.1% (n = 300,000); cancer stem cell-like cells viability; inhibition, % at 7.5 µM; in the data active means inhibition above about 75%; inconclusive means no clear call, values can overlap the other calls; tested in HMLE shEcad cells
Beta apoptosis: inhibitors of cytokine-induced beta cell apoptosis, primary screen, luminescence; INS-1E cytokine-induced death, ATP luminescence, 48 h; percent of positive-control rescue, neutral wells zero; protection from apoptosis, % (concentration not given with the values); actives 0.8% (n = 300,000);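 active means Every replicate reaches about 75%, or at least half do and their mean reaches it too, limit read from the data; inconclusive means At least half of replicates reach the limit but their mean does not; inactive means Under half of replicates reach the limit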;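 further: 0% = cytokine-treated negative control wells and 100% = positive control rescue; higher means more ATP so stronger rescue from cytokine killing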
L major viab: Leishmania major promastigote growth inhibition, primary screen; inhibition, % at 10 µM; actives 9% (n = 200,000); Leishmania major promastigotes, resazurin fluorescence viability; AID 1063, 2008; in the data active means inhibition above about 50%;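 further: promastigotes grown with compound for 44 hours at 28 °C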
T cruzi inh: inhibitors of intracellular T. cruzi growth, primary screen, luminescence, NIH3T3 host cells. T. cruzi beta-gal in NIH3T3, 90 h. inhibition, % (test concentration not listed). actives 1.4% (n = 300,000). AID 1885, 2009;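 active means mean inhibition across valid replicates above about 55%, limit read from the data; inconclusive means mean below that limit but half or more replicates reach it; inactive means mean below it, under half of replicates reach it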;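 further: signal also drops with host cell toxicity which is not excluded here; 0% = plate median of DMSO wells and 100% = zero luminescence signal; higher percent means less beta-gal luminescence so fewer parasites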
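System: mouse NIH/3T3 fibroblasts infected with β-gal-expressing T. cruzi Tulahuen C4 / Input: NIH/3T3 cells, 5,000 per well / Buffer or medium: Low-serum DMEM with 2% FBS / Probe or stimulus: 5000 reporter trypomastigotes per well / Schedule: ≥90 h infection period, 3 h prior cell attachment / Measured by: GalScreen luminescence, 60 min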
Mdm2 MdmX PPI: inhibitors of human Mdm2-MdmX association, primary screen, cell-based, luminescence, split luciferase, SaOS-2, uHTS. inhibition, % at 8 µM. actives 3% (n = 330,000). SaOS-2 split-luciferase Mdm2/MdmX complementation. Protein Mdm4 (Homo sapiens) + E3 ubiquitin-protein ligase Mdm2 (Homo sapiens), …;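 active means inhibition of at least 50% at 8 µM in the primary screen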
Target sequence (O15151 whole entry, looked up): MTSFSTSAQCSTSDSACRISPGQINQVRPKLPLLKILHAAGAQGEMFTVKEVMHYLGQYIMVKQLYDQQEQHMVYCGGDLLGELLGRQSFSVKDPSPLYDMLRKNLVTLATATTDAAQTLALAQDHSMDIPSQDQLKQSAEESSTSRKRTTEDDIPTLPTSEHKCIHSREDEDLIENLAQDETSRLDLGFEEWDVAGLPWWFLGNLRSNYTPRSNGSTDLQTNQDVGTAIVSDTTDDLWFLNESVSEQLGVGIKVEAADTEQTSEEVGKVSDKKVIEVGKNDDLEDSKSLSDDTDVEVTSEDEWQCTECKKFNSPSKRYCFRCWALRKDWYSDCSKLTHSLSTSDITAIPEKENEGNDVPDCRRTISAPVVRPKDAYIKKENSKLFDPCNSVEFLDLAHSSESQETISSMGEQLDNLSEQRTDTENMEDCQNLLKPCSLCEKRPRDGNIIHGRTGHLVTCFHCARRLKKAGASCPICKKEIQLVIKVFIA
Target sequence (Q00987 whole entry, looked up): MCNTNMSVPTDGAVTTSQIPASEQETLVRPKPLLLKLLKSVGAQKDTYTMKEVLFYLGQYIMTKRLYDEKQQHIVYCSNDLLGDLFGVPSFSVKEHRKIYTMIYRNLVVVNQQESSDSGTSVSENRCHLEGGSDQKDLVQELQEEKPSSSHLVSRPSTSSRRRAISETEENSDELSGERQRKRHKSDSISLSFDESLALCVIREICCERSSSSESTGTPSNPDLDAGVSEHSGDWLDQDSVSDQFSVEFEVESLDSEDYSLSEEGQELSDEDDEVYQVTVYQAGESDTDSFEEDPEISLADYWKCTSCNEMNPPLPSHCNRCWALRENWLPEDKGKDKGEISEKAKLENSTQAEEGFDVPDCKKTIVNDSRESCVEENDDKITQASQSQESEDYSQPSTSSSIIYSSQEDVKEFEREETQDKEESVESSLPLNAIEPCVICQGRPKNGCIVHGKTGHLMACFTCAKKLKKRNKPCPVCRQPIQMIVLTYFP
* hit, by the source's call; ? = inconclusive; nt = no result given. Shown are actives, neighbours in structure and some others; about 9.4% of the full set was active somewhere.

SMILES	SKKanGAS inh	CSC inhib	Beta apoptosis	L major viab	T cruzi inh	Mdm2 MdmX PPI
Fc1ccc(-c2cc(C(F)(F)F)nc(N3CCCCC3)n2)cc1	65*	21	1	4	5	5
CN1C(=O)C(C)(C)c2cc(S(=O)(=O)N3CCN(c4cccc(Cl)c4)CC3)ccc21	-1	-3	-4	nt	49	19
CN(C(=O)Cc1c[nH]c2ccccc12)C(C(=O)Nc1ccc2c(c1)OCO2)c1ccccc1 (stereo unspecified)	12	-6	4	61*	26	42
COc1ccc(OC)c(/C(O)=C/C(=O)C(=O)Nc2cc(C)cc(C)c2)c1	7	7	1	35	-1	15
CCOC(=O)C1CCCN(Cc2ccc(O)c(OC)c2)C1 (stereo unspecified)	-10	0	-8	-2	58*	12
COc1cc(C(=O)NCCC(C)C)ccc1OCc1ccc(Cl)cc1Cl	23	-15	18	97*	70*	18
Cc1cc(C)nc(N2CCCC(C(=O)Nc3nnc(C(C)C)s3)C2)n1 (stereo unspecified)	-1	nt	nt	-7	2	5
CCOC(=O)c1cnc(-n2nc(C)cc2C)nc1NCc1ccccc1	89*	18	99*	90*	62*	17
O=C(CSc1nc2ccccc2c(=O)n1Cc1ccco1)N1CCCCCC1	3	17	1	79*	43	34
COc1ccc(OCCNC2CCCC2)cc1	-13	-14	-4	61*	11	20
Cc1cc(C)c2nc(C)cc(Nc3ccc(C(=O)N4CCOCC4)cc3)c2c1	8	12	17	nt	6	-26
Cc1ccc(NC(=O)CN(C)C(=O)CSc2nc3ccccc3c(=O)n2Cc2ccco2)cc1	-1	12	-2	87*	19	26
COc1cc(NC(=O)CN2CCN(Cc3ccc4c(c3)OCO4)CC2)cc(OC)c1	4	4	0	86*	-5	35
CSc1ncccc1C(=O)OCC(=O)NCCCc1ccccc1	nt	-3	-7	nt	nt	3
CCOC(=O)c1cnc(-n2nc(C)cc2C)nc1N1CC(C)OC(C)C1 (stereo unspecified)	26	-20	-1	67*	-6	1
Cc1ccc(NC(=O)CCCc2c[nH]c3ccccc23)nc1	1	1	-6	nt	3	10
Cc1cc(=O)n(-c2ccc(Cl)cc2)c(=O)[nH]1	1	5	-4	-4	-4	5
Cc1c(CNC(=O)c2c([N+](=O)[O-])cnn2C)cnn1C	6	-9	-5	-5	-5	8
Cc1ccc(-c2nc3cc(NC(=O)C(C)C)ccc3o2)cc1	-2	1	-2	4	5	-40
CN1CCN(S(=O)(=O)c2cccc(C(=O)Nc3sc4c(c3-c3nc5ccccc5[nH]3)CCCC4)c2)CC1	29	nt	4	98*	58*	25
CC(C)=C1SC(N2CCN(c3cccc(Cl)c3)CC2)=NC1=O	-4	27	-7	68*	4	15
CCOC(=O)c1c(-c2ccccc2)csc1NC(=S)N(CC)CC	8	nt	nt	7	23	nt
CN(C)S(=O)(=O)c1ccc(N2CCCC2)c(C(=O)Nc2nc(-c3ccc(F)cc3)cs2)c1	-2	-4	-1	98*	14	38
O=C(/C=C/c1cn(-c2ccccc2)nc1-c1cccc(Cl)c1)N1CCN(c2ccccn2)CC1	40	21	2	38	73*	31
Cc1ccc(C(c2nnnn2CC2CCCO2)N2CCN(C(=O)c3ccco3)CC2)cc1 (stereo unspecified)	-5	0	-3	28	-10	10
SMILES	SKKanGAS inh	CSC inhib	Beta apoptosis	L major viab	T cruzi inh	Mdm2 MdmX PPI
CCc1cc2c(C)ccc(C)c2nc1SCC(=O)Nc1c(C)[nH]c(=O)[nH]c1=O	-3	-2	-3	11	-1	-12
CCCCCCSc1cccc(-c2nc3cc(C)ccn3c2NC2CCCCC2)c1	40	83*	13	nt	31	21
CNc1ccc(Cl)cc1C(N)=O	1	-16	-3	nt	-15	3
COc1ccc(CCC(=O)N2CCCC(Nc3ccc(C)c(C)c3)C2)cc1OC (stereo unspecified)	5	17	-1	nt	5	6
CC(C)C[C@H](NC(=O)c1[nH]cnc1C(=O)N[C@@H](C)C(=O)OC(C)(C)C)C(=O)OCc1ccccc1	73*	11	7	nt	21	28
COc1ccc(S(=O)(=O)Nc2cc3c4c(oc3c3ccccc23)CC(C)(C)CC4=O)cc1	53*	-7	-3	100*	38	25
